Results on 14 compounds are retold here after PubChem BioAssay.

Experiment [1] is described as follows: inhibitors of TNFa-induced NFkB p65 translocation, primary screen, imaging, HUVEC, MLSMR starter and 10KST1 sets (AID 438).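 Also: compound added about 3h40 before a 20 min TNFalpha stimulation.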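 As to inhibition: signal is the nuclear over cytoplasmic p65 intensity ratio per well.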 Particulars: HUVEC TNFa-induced p65 nuclear translocation; cell count: measured here: nuclei count (cytotoxicity indicator), at 2.08 µM; inhibition: at 2 µM, stronger effect = higher value, 0% TNFa-plus-vehicle, 100% no-TNFa wells.
The nature of experiment [2]: inhibitors of mutant huntingtin aggregation, primary screen, imaging, exon1htt(103Q)mCFP cells, high-content imaging (AID 483;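 active = visual image review flags a hit and inhibition of aggregation exceeds 20%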;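 also: compound exposure lasted 3 days before fixation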;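 as to nuclei count: percent of the per-plate median nuclei count of sample wells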). Particulars: exon1htt(103Q)mCFP cell line, aggregate imaging, at 2 µM; inhibition of aggregation: stronger effect = higher value; nuclei count: measured here: cell count, toxicity.
The nature of experiment [3]: inhibitors of E-selectin induction by TNFa, primary screen, imaging, HUVEC, immunofluorescence, MLSMR starter and 10KST1 sets (AID 487;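 active = visually confirmed hit in the image check and inhibition above 20%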;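 as to inhibition: signal is fraction of cell area covered by stained E-selectin grains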;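 as to nuclei count: 100% = median nuclei count of all wells on the same plate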). Particulars: HUVEC TNFalpha-induced E-selectin immunofluorescence imaging, at 2 µM; inhibition: stronger effect = higher value; nuclei count: measured here: cell number, toxicity.
Experiment [4] concerns the target Voltage-gated potassium channel subunit beta-2 (Rattus norvegicus) (UniProt P62483). In words: KvBeta enzyme negative modulators, primary screen, biochemical, NADPH fluorescence (AID 622;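 active = fluorescence slope higher than the sample average by over 3 SD, cut at about -0.22 in these data, passing the limit was not always enough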;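 also: slope of raw intensity against log time taken from 70 to 1610 s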). To be noted: recombinant KvBeta, 4-cyanobenzaldehyde reduction, at 10 µM, stronger effect = higher value.
The target is the same in experiment [5]. In words: KvBeta positive modulators, primary screen, biochemical, NADPH fluorescence (AID 623;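 active = NADPH fluorescence slope more negative than the mean of all samples by about 3 SD, 99.7% confidence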;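 also: fluorescence intensity change per second fitted from 20 to 320 s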). Particulars: Recombinant KvBeta, NADPH fluorescence decrease slope, 10 min; at 10 µM; stronger effect = lower value.
The target of experiment [6] is Muscarinic acetylcholine receptor M4 (Homo sapiens) (UniProt P08173). In words: compounds altering M4/GIRK thallium flux, either direction, primary screen, M4 allosteric agonist project, cell-based, HEK293 M4/GIRK, BTC-AM (AID 625;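 active = fluorescence slope after compound addition differing from the mean of all tested samples at 99.7% confidence, mostly higher but some lower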;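 also: thallium influx through GIRK channels coupled to M4 in HEK293 cells with BTC-AM dye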). To be noted: at 10 µM, actives lie on both sides. The essentials:
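Material: HEK293 cells with M4 receptor and GIRK channels; Times: cells overnight at 37 °C, BTC-AM loading 1 h, reads 2 min total; Technique: kinetic BTC-AM fluorescence sampled at 1 Hz, 10 s pre-addition baseline; Read-out basis: slope over 15–24 s of trace normalized to starting intensity; Controls: carbachol positive, DMSO negative.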

Experiment [7] in a line: inhibitors of Sendai virus-induced IRF3 signaling, primary screen, TLR/RLR signaling modifier project, cell-based, Sendai virus stimulus, luciferase, 10K MLSCN set (AID 602276;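 active = inhibition at or above 50% at 10 µM; inactive = inhibition below 50%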;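 also: firefly luciferase from ISG56 promoter only with Renilla not read in this screen; 0% = Sendai virus plus DMSO and 100% = medium plus DMSO without virus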). To be noted: HEK293 RL24 IRF3 luciferase reporter, at 10 µM, stronger effect = higher value.
The nature of experiment [8]: inhibitors of poly I:C-induced TLR3 signaling, primary screen, cell-based, poly I:C stimulus, luciferase, 10K MLSCN set (AID 602277;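 active = inhibition of the reporter signal at or above 50%; inactive = inhibition below 50%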). To be noted: HEK293-TLR3 RL24 IRF3 luciferase reporter, at 10 µM, stronger effect = higher value.

The source made the active and inactive calls.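 The calls were made as follows, unless noted: active = inhibition above 20% together with a positive visual image hit; inconclusive = visual image hit but inhibition not above 20%; inactive = no visual image hit.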

Chain of Muscarinic acetylcholine receptor M4 (Homo sapiens) (P08173 whole entry, looked up): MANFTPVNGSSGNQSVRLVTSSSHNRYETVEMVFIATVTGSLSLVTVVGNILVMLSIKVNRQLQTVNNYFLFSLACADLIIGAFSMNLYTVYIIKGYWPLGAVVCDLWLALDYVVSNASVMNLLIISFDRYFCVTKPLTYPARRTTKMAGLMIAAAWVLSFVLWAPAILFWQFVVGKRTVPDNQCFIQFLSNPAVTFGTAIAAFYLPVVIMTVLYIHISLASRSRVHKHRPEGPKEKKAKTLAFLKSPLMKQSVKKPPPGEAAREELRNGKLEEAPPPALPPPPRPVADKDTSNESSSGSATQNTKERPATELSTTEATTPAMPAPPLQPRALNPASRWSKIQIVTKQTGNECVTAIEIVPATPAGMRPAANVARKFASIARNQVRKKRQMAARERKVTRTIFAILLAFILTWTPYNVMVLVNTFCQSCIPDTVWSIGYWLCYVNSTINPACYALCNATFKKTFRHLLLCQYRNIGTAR
Chain of Voltage-gated potassium channel subunit beta-2 (Rattus norvegicus) (P62483 whole entry, looked up): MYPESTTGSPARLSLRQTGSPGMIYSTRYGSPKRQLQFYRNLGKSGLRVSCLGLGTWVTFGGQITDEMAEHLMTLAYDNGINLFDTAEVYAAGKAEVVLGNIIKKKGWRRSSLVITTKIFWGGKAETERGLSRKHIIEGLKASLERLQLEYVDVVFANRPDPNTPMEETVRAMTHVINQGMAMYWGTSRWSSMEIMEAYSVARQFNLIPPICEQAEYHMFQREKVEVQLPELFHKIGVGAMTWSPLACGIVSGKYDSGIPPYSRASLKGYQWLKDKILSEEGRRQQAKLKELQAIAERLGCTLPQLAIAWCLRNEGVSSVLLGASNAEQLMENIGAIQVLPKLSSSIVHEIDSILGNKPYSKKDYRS

Regarding `Cc1cc(=O)oc2cc(Oc3ncccn3)ccc12`, in experiment [1], the cell count was found to be 476. Moreover, the inhibition in experiment [1] is 2.4% (inactive); in experiment [3] it was -29.9% (inactive); in experiment [7] it was -6.46% (inactive); in experiment [8] it was -5.6% (inactive). For the same compound, the inhibition of aggregation in experiment [2] was 9% (inactive). The nuclei count in experiment [2] came to 93.1%; in experiment [3], 111%. The fluorescence slope is -0.427 (inactive) in experiment [4] and 0.00578 (inactive) in experiment [6]. Moreover, the NADPH fluorescence slope in experiment [5] is -1.6e-05 (inactive).

In the case of `Cc1cccc(N2CCN(C(=O)Cn3ccc4ccccc4c3=O)CC2)c1C`, in experiment [1], the cell count is 340. For the same compound, the inhibition in experiment [1] was 11% (inactive); in experiment [3], -4.9% (inactive); in experiment [7] it was -3.75% (inactive); in experiment [8], -30.8% (inactive). Moreover, the inhibition of aggregation in experiment [2] is 3.8% (inactive). The results for the nuclei count in experiment [2] and in experiment [3] were 95.6% and 94%, respectively. Moreover, the figures for the fluorescence slope in experiment [4] and in experiment [6] were -0.568 (inactive) and 0.00591 (inactive), respectively. Also, the NADPH fluorescence slope in experiment [5] is 2.6e-06 (inactive).

Take `O=C(O)c1oc2ccccc2c1-n1cccc1`: the cell count in experiment [1] was 436. Besides, the inhibition in experiment [1] is 13.8% (inactive); in experiment [3], -0.2% (inactive); in experiment [7], 10.5% (inactive); in experiment [8], 26% (inactive). For the same compound, the inhibition of aggregation in experiment [2] is 10.7% (inactive). Also, the figures for the nuclei count in experiment [2] and in experiment [3] were 110% and 112%, respectively. In addition, the fluorescence slope was -0.531 (inactive) in experiment [4] and 0.00514 (inactive) in experiment [6]. Further, in experiment [5], the NADPH fluorescence slope was -1.3e-05 (inactive).

Regarding `CCOC(=O)C1CCCN(C(=O)c2cccs2)C1` (centres undefined), the cell count in experiment [1] stood at 330. Also, the inhibition was 3.3% (inactive) in experiment [1], 22% (inactive) in experiment [3], 12.8% (inactive) in experiment [7] and 3.43% (inactive) in experiment [8]. The inhibition of aggregation in experiment [2] is 13.3% (inactive). Also, the nuclei count in experiment [2] is 110%; in experiment [3], 104%. Further, the fluorescence slope in experiment [4] was -0.456 (inactive); in experiment [6] it was 0.0055 (inactive). Also, the NADPH fluorescence slope in experiment [5] is -5e-05 (inactive).

For `N#Cc1nc(COc2ccccc2)oc1NCCN1CCOCC1`, the cell count in experiment [1] was found to be 778. The inhibition was 1.6% (inactive) in experiment [1], -14.1% (inactive) in experiment [3], 2.21% (inactive) in experiment [7] and 2.82% (inactive) in experiment [8]. Besides, in experiment [2], the inhibition of aggregation was -34.9% (inactive). The nuclei count in experiment [2] stood at 96.4%; in experiment [3], 102%. The fluorescence slope was -0.569 (inactive) in experiment [4] and 0.00627 (inactive) in experiment [6]. For the same compound, the NADPH fluorescence slope in experiment [5] is 2.2e-05 (inactive).

As to `CC(c1ccco1)N(C(=O)COc1ccc(Cl)cc1Cl)c1ccccn1` (centres undefined), in experiment [1], the cell count came out at 720. The inhibition is 2.4% (inactive) in experiment [1], -108% (inactive) in experiment [3], 2.26% (inactive) in experiment [7] and -73.7% (inactive) in experiment [8]. In addition, in experiment [2], the inhibition of aggregation is -4.8% (inactive). In addition, the figures for the nuclei count in experiment [2] and in experiment [3] were 96% and 119%, respectively. In addition, the fluorescence slope in experiment [4] is -0.466 (inactive); in experiment [6], 0.00469 (inactive). The NADPH fluorescence slope in experiment [5] is -6.4e-05 (inactive).

In the case of `COc1ccc(CC(=O)Nc2c3c(nn2-c2cccc(Cl)c2)CS(=O)(=O)C3)cc1`, the cell count in experiment [1] was 785. The inhibition in experiment [1] is -11.6% (inactive); in experiment [3] it was -28.2% (inactive); in experiment [7] it was 19.7% (inactive); in experiment [8], 20.9% (inactive). Besides, the inhibition of aggregation in experiment [2] is -2.4% (inactive). For the same compound, the nuclei count in experiment [2] amounted to 98.5%; in experiment [3], 107%. Further, the fluorescence slope was -0.529 (inactive) in experiment [4] and 0.00322 (inactive) in experiment [6]. The NADPH fluorescence slope in experiment [5] was 1.2e-05 (inactive).

For the compound `Cc1nc(CNS(=O)(=O)c2cc(C)c(C)cc2C)cs1`, the cell count in experiment [1] is 331. In addition, the inhibition in experiment [1] was 6.3% (inactive); in experiment [3] it was -13.2% (inactive); in experiment [7], 9.82% (inactive); in experiment [8] it was 10.7% (inactive). Moreover, the inhibition of aggregation in experiment [2] was -7.4% (inactive). For the same compound, the nuclei count came out at 109% in experiment [2] and 107% in experiment [3]. Moreover, the values for the fluorescence slope in experiment [4] and in experiment [6] were -0.329 (inactive) and 0.00703 (inactive), respectively. Besides, the NADPH fluorescence slope in experiment [5] is -5.1e-05 (inactive).

Turning to `COc1cccc(NC(=O)COc2ccccc2C(N)=O)c1`, the cell count in experiment [1] is 221. Moreover, the inhibition in experiment [1] was -1.2% (inactive); in experiment [3] it was 14.7% (inactive); in experiment [7] it was -78.1% (inactive); in experiment [8], -182% (inactive). For the same compound, the inhibition of aggregation in experiment [2] was 19.1% (inactive). Also, the nuclei count in experiment [2] amounted to 83.6%; in experiment [3], 78%. The fluorescence slope in experiment [4] was -0.589 (inactive); in experiment [6], 0.00613 (inactive). In addition, the NADPH fluorescence slope in experiment [5] is 6.4e-05 (inactive).

As to `CCc1nnc(NC(=O)c2ccc(S(=O)(=O)NC3CCCCC3)cc2)s1`, in experiment [1], the cell count was 534. Further, the inhibition was 0.4% (inactive) in experiment [1], -22.8% (inactive) in experiment [3], 0.752% (inactive) in experiment [7] and -17.5% (inactive) in experiment [8]. In addition, the inhibition of aggregation in experiment [2] is 20.7% (inactive). The nuclei count was 107% in experiment [2] and 110% in experiment [3]. In addition, the fluorescence slope in experiment [4] is -0.307 (inactive); in experiment [6], 0.00791 (inactive). Moreover, in experiment [5], the NADPH fluorescence slope is -6e-05 (inactive).

`COc1ccc(Br)cc1S(=O)(=O)N1CCOCC1`: in experiment [1], the cell count is 336. Further, the inhibition is 5% (inactive) in experiment [1], -6.1% (inactive) in experiment [3], 17.4% (inactive) in experiment [7] and 16.5% (inactive) in experiment [8]. In experiment [2], the inhibition of aggregation was -25.8% (inactive). Also, the nuclei count in experiment [2] turned out to be 119%; in experiment [3] it was 113%. The fluorescence slope in experiment [4] is -0.462 (inactive); in experiment [6] it was 0.00557 (inactive). In addition, the NADPH fluorescence slope in experiment [5] was -3.5e-05 (inactive).

Regarding `O=C(Cc1ccccc1)Nc1nnc(-c2cccs2)s1`, in experiment [1], the cell count stood at 373. The inhibition in experiment [1] was -5.4% (inactive); in experiment [3], -11.8% (inactive); in experiment [7] it was 7.41% (inactive); in experiment [8], -69.9% (inactive). Moreover, the inhibition of aggregation in experiment [2] is -3.5% (inactive). The nuclei count in experiment [2] came to 115%; in experiment [3] it was 130%. For the same compound, the fluorescence slope in experiment [4] is -0.521 (inactive); in experiment [6], 0.00894 (inactive). Also, the NADPH fluorescence slope in experiment [5] was -1.2e-05 (inactive).

Regarding `COc1ccccc1CN1C(=O)CCC1(C)C(=O)NC1CCCCCC1` (centres undefined), in experiment [1], the cell count is 452. The inhibition in experiment [1] was 5.3% (inactive); in experiment [3], -184% (inactive); in experiment [7], 0.126% (inactive); in experiment [8], 9.28% (inactive). In addition, the inhibition of aggregation in experiment [2] was 14.8% (inactive). The nuclei count stood at 63.8% in experiment [2] and 115% in experiment [3]. Moreover, the fluorescence slope in experiment [4] was -0.44 (inactive); in experiment [6], 0.00525 (inactive). The NADPH fluorescence slope in experiment [5] was 0.000132 (inactive).

Turning to `COC(=O)COc1nc(C)c(Br)c(OC)n1`, the cell count in experiment [1] was determined as 367. The inhibition was 2.4% (inactive) in experiment [1], -89.5% (inactive) in experiment [3], 15.8% (inactive) in experiment [7] and 17.1% (inactive) in experiment [8]. In addition, the inhibition of aggregation in experiment [2] is -14% (inactive). Besides, the figures for the nuclei count in experiment [2] and in experiment [3] were 96.9% and 110%, respectively. For the same compound, the fluorescence slope was -0.615 (inactive) in experiment [4] and 0.00344 (inactive) in experiment [6]. The NADPH fluorescence slope in experiment [5] is -1.6e-05 (inactive).
